The record followed here is ChEMBL document CHEMBL1123678, “Octahydropyrazino[2',3':3,4]pyrido[1,2-a]indoles. A new class of potent antihypertensive agents” (1987).

The source made the active and inactive calls. The calls are words filed in the database; no cut-off is given here.

The test system of assay [1] is Rattus norvegicus. Put plainly: Antihypertensive activity was determined in cannulated spontaneously hypertensive rats(SHR) and maximum decrease of mean arterial blood pressure (MABP) at 0.5 mg/kg oral dose. The assay is classed as functional, Artery. The method, boiled down:
(§1)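 Cannulated SHR given compound by gastric gavage in 0.5% methylcellulose (5 mL/kg), doses 0.1–50 mg/kg, 4–8 animals per dose, after 1-h equilibration. MABP recorded for 4 h; maximal % decrease reported with time to peak effect. Significance by two-way analysis of variance.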

The subject of assay [2] is Rattus norvegicus. Put plainly: Antihypertensive activity was determined in cannulated spontaneously hypertensive rats(SHR) and maximum decrease of mean arterial blood pressure (MABP) at 50 mg/kg oral dose. The assay is classed as functional, Artery. Summed up: as §1
Assay [3] deals with Rattus norvegicus. Put plainly: Antihypertensive activity was determined in cannulated spontaneously hypertensive rats(SHR) and maximum decrease of mean arterial blood pressure (MABP) at 5 mg/kg oral dose. The assay is classed as functional, Artery. The method, boiled down: as §1
Assay [4] has as its system Rattus norvegicus. The assay is described as follows: Antihypertensive activity was determined in cannulated spontaneously hypertensive rats(SHR) and marked bradycardia was reported at a dose of 50 mg/kg. Also noted: dose 50 mg/kg. The assay is classed as functional, organism-based.
The test system of assay [5] is Rattus norvegicus. The assay is described as follows: Vasopressor responses to epinephrine as a measure of the alpha-1-adrenoceptor blocking activity at 0.5 mg/kg administered orally was reported to be antagonized. The assay is classed as functional, organism-based. Further details: dose 0.5 mg/kg.
The test system of assay [6] is Rattus norvegicus. Put plainly: Antihypertensive activity was determined in cannulated spontaneously hypertensive rats(SHR) and maximum decrease of mean arterial blood pressure (MABP) at 10 mg/kg oral dose. The assay is classed as functional, Artery. Summed up:
as §1

For assay [7], the system named is Rattus norvegicus. Put plainly: Vasopressor responses to epinephrine as a measure of the alpha-1-adrenoceptor blocking activity at 10 mg/kg administered orally was reported to be antagonized. Also noted: dose 10 mg/kg. The assay is classed as functional, organism-based.
For assay [8], the system named is Rattus norvegicus. Put plainly: Antihypertensive activity was determined in cannulated spontaneously hypertensive rats(SHR) and maximum decrease of mean arterial blood pressure (MABP) at 1 mg/kg oral dose. The assay is classed as functional, Artery. Summed up:
as §1

The subject of assay [9] is Rattus norvegicus. The assay is described as follows: Vasopressor responses to epinephrine as a measure of the alpha-1-adrenoceptor blocking activity at 1 mg/kg administered orally was reported to be reveresed. The assay is classed as functional, organism-based. Also noted: dose 1 mg/kg.
Assay [10] deals with Rattus norvegicus. Put plainly: Antihypertensive activity was determined in cannulated spontaneously hypertensive rats(SHR) and marked bradycardia was reported at a dose of 10 mg/kg. The assay is classed as functional, organism-based. Further details: dose 10 mg/kg.
Assay [11] deals with Rattus norvegicus. Put plainly: Antihypertensive activity was determined in cannulated spontaneously hypertensive rats(SHR) and marked bradycardia was reported at a dose of 5 mg/kg. The assay is classed as functional, organism-based. Also noted: dose 5 mg/kg.
Assay [12] has as its system Rattus norvegicus. Put plainly: Vasopressor responses to epinephrine as a measure of the alpha-1-adrenoceptor blocking activity at 5 mg/kg administered orally was reported to be reveresed. The assay is classed as functional, organism-based. Also noted: dose 5 mg/kg.
For assay [13], the system named is Rattus norvegicus. Put plainly: Vasopressor responses to epinephrine as a measure of the alpha-1-adrenoceptor blocking activity at 10 mg/kg administered orally was reported to be reveresed. The assay is classed as functional, organism-based. Further details: dose 10 mg/kg.
The test system of assay [14] is Rattus norvegicus. Put plainly: Antagonism of vasopressor responses to epinephrine as a measure of the alpha-1-adrenoceptor blocking activity at 50 mg/kg administered orally was reported to be reversed. The assay is classed as functional, organism-based. Also noted: dose 50 mg/kg.
For assay [15], the system named is Rattus norvegicus. The assay is described as follows: Antagonism of vasopressor responses to epinephrine as a measure of the alpha-1-adrenoceptor blocking activity at 10 mg/kg administered orally was reported to have no change. The assay is classed as functional, organism-based. Further details: dose 10 mg/kg.
Assay [16] relates to Rattus norvegicus. Put plainly: Antihypertensive activity was determined in cannulated spontaneously hypertensive rats(SHR) and heart rate response was reported to reduce by 10-25% after 4 hr at a peroral dose of 10 mg/kg. The assay is classed as functional, organism-based. Further details: dose 10 mg/kg.

On to `CCN1CCN(C(C)C)C2CCn3c(c(C)c4cc(OC)ccc43)C21.Cl.Cl` (stereo not given), for which the entries for the “Decrease in MABP” value in the assay on Rattus norvegicus [1], with Rattus norvegicus [2] and in the assay with Rattus norvegicus [3] were 8%, 43% and 33%, respectively. Also, in the assay with Rattus norvegicus [4], the HR entry was “Heart rate response was reported to reduce by 10-25% after 4 hr at a peroral dose of 5.0 mg/kg”. Further, in the assay with Rattus norvegicus [5], the Activity entry is reported as “Vasopressor response antagonized”.
Regarding `Cc1c2n(c3ccccc13)CCC1C2NCCN1C(C)C.Cl.Cl` (stereo not given), the “Decrease in MABP” value in the assay on Rattus norvegicus [6] was found to be 12%. Besides, the Activity entry in the assay with Rattus norvegicus [7] is on record as “Vasopressor response antagonized”.
As to `CCN1CCN(CC)[C@H]2c3c(C)c4ccccc4n3CC[C@@H]21.Cl.Cl`, the results for the “Decrease in MABP” value with Rattus norvegicus [6], in the assay with Rattus norvegicus [8] and with Rattus norvegicus [3] were 32%, 14% and 28%, respectively. The Activity result in the assay with Rattus norvegicus [9], with Rattus norvegicus [12] and in the assay with Rattus norvegicus [13] was “Vasopressor response reveresed” each time. Moreover, the HR result in the assay on Rattus norvegicus [10] and with Rattus norvegicus [11] was “Heart rate response was reported to be reduce by 10-25% after 4 hr at a dose of 25 mg/kg” throughout.
Consider `CCN1CCN(CCOc2ccccc2)C2CCn3c(c(C)c4ccccc43)C21.Cl.Cl` (stereo not given), for which the “Decrease in MABP” value in the assay on Rattus norvegicus [2] was 22%. Moreover, the Activity entry in the assay on Rattus norvegicus [14] is recorded as “Antagonism reversed”.
Turning to `CCN1CCNC2CCn3c(c(C)c4ccccc43)C21` (stereo not given), in the assay on Rattus norvegicus [6], the “Decrease in MABP” value was 14%. Besides, the result in the assay on Rattus norvegicus [15] was inactive. Also, the HR entry with Rattus norvegicus [16] was “Heart rate response was reported to reduce by 10-25% after 4 hr at a peroral dose of 10 mg/kg”.
